By IC50 is commonly meant the concentration at which inhibition is half-maximal. By Ki is commonly meant the dissociation constant of the complex between target and ligand, obtained from inhibition or displacement. What is called inhibition is the relative decrease from the control value, in per cent.

One data set addresses T1, Beta-galactosidase (Bos taurus, UniProt Q58D55).
T1 sequence (Q58D55 whole entry): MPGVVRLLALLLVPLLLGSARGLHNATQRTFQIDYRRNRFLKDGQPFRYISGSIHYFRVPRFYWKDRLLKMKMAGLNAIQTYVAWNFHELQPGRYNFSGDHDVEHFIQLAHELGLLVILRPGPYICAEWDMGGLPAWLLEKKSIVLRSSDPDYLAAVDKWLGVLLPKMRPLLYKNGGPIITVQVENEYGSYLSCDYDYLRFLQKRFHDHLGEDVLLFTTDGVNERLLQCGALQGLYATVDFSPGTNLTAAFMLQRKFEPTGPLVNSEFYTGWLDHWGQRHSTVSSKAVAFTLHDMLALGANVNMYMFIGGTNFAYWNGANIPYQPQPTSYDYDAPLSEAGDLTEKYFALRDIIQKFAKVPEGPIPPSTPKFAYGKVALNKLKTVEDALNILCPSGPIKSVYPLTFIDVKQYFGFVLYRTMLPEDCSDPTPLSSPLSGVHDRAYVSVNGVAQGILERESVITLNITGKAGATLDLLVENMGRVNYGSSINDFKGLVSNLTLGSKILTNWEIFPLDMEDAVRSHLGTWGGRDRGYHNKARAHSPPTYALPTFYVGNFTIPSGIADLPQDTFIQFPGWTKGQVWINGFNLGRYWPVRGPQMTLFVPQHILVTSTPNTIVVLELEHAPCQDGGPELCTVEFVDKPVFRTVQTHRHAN
As to the kind of experiment: Inhibition of bovine liver beta-galactosidase.

Data set [1] deals with T2, Lysosomal acid glucosylceramidase (Homo sapiens) (UniProt P04062).
T2 sequence (whole entry): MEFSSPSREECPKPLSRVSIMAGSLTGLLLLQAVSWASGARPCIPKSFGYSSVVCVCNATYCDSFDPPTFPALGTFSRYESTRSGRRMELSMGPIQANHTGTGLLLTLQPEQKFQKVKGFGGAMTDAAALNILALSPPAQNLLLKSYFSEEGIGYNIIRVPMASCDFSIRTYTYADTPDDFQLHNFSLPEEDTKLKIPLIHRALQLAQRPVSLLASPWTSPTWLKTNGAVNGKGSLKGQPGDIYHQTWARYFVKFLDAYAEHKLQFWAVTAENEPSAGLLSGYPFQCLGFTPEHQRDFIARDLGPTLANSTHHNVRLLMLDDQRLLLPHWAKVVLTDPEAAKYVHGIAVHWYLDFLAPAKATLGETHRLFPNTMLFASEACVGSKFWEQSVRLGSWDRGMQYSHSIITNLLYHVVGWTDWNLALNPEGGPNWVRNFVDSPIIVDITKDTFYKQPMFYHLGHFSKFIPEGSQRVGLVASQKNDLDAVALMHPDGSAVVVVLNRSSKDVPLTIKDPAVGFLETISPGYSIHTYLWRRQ
As to the kind of experiment: Enzyme stabilization ratio of recombinant glucocerebrosidase activity at 48 degC to at 37 degC at 100 uM after 60 mins.

Data set [2] addresses T3, Lysosomal acid glucosylceramidase (Homo sapiens, UniProt P04062).
T3 sequence (P04062 whole entry): T2 sequence (whole entry)
The data set can be described thus: Competitive inhibition of recombinant glucocerebrosidase.

For data set [3], the target named is T4, Ceramide glucosyltransferase (Homo sapiens) (UniProt Q16739).
T4 sequence (whole entry): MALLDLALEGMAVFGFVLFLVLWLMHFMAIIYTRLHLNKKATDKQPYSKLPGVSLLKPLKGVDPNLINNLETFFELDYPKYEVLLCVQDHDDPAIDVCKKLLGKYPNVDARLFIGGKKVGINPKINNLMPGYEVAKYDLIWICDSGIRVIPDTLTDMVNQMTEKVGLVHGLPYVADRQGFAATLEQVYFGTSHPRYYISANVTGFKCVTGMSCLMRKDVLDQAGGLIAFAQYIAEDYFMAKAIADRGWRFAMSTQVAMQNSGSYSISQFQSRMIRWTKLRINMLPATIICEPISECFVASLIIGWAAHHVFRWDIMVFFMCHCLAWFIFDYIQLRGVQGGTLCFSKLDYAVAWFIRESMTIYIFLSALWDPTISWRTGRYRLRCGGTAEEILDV
The data set can be described thus: Inhibition of glucosylceramide synthase in human A549 cells at 250 uM after 35 mins by fluorometric analysis. The class given is cell-based.

Data set [4] addresses T2, Lysosomal acid glucosylceramidase (Homo sapiens). The data set can be described thus: Thermal stabilization of recombinant glucocerebrosidase assessed as enzyme activity at 150 uM at 48 degC after 60 mins. Summed up:
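GCase (2 mg/mL) heated at 48 °C, pH 7.4, with water (control) or compound at 10–150 μM final, for 20, 40 or 60 min. Then acetate-phosphate pH 5.0 and 4 mM 4-methylumbelliferyl β-D-glucoside in McIlvaine pH 5.2 added, 10 min at 37 °C. Stopped with glycine pH 10.6, 4-methylumbelliferone measured. Activity relative to identical assay at 37 °C. SR = relative activity with vs without inhibitor.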

Data set [5] can be described thus: Cytotoxicity against human wild type fibroblasts at up to 300 uM after 24 hrs by MTT assay. The class given is cell-based. Conditions: fibroblast.
The next data set concerns the target Alpha-galactosidase (Coffea arabica, UniProt Q42656). The data set can be described thus: Inhibition of alpha-galactosidase from coffee beans.
The target in data set [6] is Probable alpha-glucosidase Os06g0675700 (Oryza sativa Japonica Group, UniProt Q653V7). The data set can be described thus: Inhibition of rice alpha-glucosidase.
Data set [7] addresses T2, Lysosomal acid glucosylceramidase (Homo sapiens). As to the kind of experiment: Inhibition of glucocerebrosidase in human intact fibroblasts at 50 uM after 24 hrs by fluorometric analysis. Summed up: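 Fibroblasts grown in MEM with 15% inactivated FCS, 37 °C, 5% CO2, passages 14–30. Plated in DMEM with aminocyclitol (50 μM final, from DMSO) for 24 h, washed with PBS. GCase assayed with 1 h incubation at 37 °C, stopped with 100 mM glycine-NaOH pH 10.6, fluorescence 355/460 nm. Untreated and treated cells in quadruplicate.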

For data set [8], the target named is Oligo-1,6-glucosidase IMA1 (Saccharomyces cerevisiae S288c, UniProt P53051). The data set can be described thus: Inhibition of yeast alpha-glucosidase.
Data set [9] addresses T3, Lysosomal acid glucosylceramidase. The data set can be described thus: Inhibition of recombinant glucocerebrosidase in McIlvaine buffer at pH 5.2 after 10 mins by fluorometric analysis. Summed up: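 Imiglucerase in McIlvaine buffer pH 5.2 containing 0.2% (w/v) sodium taurocholate and 0.1% (v/v) Triton X-100. Enzyme pre-incubated 30 min at 37 °C with inhibitor. Then 4 mM 4-methylumbelliferyl β-D-glucopyranoside (substrate solution), 10 min at 37 °C. Stop with 100 mM glycine/NaOH pH 10.6, fluorescence ex 355/em 460 nm. IC50 from % activity vs log[I], at least five concentrations.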

For data set [10] the target is unchanged. The data set can be described thus: Inhibition of recombinant glucocerebrosidase in McIlvaine buffer at pH 7.4 after 10 mins by fluorometric analysis.

Activity calls are given as the source filed them. The calls are words filed in the database; no cut-off is given here.

Chain of Probable alpha-glucosidase Os06g0675700 (Q653V7 whole entry): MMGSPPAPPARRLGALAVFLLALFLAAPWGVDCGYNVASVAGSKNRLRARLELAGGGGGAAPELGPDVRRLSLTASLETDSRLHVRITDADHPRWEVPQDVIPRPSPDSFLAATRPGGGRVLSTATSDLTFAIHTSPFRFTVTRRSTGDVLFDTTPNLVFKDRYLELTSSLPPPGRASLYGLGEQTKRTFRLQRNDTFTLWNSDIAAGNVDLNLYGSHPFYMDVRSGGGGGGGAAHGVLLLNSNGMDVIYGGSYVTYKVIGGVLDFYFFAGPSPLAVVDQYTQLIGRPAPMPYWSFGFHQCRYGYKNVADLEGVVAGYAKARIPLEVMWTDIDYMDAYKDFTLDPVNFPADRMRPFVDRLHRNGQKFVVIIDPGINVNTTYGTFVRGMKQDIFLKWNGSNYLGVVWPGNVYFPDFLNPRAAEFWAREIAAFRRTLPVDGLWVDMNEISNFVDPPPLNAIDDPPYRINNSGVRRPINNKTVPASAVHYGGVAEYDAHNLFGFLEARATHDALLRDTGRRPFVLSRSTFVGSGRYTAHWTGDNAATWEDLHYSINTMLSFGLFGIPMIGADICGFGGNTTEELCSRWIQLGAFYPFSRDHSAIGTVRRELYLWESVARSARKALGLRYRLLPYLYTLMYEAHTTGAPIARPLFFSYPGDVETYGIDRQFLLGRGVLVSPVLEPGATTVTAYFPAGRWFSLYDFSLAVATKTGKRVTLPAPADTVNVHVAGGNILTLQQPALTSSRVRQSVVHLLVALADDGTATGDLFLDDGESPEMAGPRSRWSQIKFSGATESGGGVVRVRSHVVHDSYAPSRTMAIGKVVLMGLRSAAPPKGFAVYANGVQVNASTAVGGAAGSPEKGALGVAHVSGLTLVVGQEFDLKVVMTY
Chain of Alpha-galactosidase (Q42656 whole entry): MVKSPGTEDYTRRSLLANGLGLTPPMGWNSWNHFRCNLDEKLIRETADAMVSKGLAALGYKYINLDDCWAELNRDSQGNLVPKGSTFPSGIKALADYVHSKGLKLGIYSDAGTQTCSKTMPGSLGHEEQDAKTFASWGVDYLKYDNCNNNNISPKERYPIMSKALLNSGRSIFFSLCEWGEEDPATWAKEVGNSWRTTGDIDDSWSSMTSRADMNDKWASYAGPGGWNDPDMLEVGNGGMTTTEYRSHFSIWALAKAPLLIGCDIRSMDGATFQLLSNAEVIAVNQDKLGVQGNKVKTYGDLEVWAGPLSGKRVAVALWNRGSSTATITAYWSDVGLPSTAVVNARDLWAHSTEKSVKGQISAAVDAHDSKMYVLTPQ
Chain of Oligo-1,6-glucosidase IMA1 (P53051 whole entry): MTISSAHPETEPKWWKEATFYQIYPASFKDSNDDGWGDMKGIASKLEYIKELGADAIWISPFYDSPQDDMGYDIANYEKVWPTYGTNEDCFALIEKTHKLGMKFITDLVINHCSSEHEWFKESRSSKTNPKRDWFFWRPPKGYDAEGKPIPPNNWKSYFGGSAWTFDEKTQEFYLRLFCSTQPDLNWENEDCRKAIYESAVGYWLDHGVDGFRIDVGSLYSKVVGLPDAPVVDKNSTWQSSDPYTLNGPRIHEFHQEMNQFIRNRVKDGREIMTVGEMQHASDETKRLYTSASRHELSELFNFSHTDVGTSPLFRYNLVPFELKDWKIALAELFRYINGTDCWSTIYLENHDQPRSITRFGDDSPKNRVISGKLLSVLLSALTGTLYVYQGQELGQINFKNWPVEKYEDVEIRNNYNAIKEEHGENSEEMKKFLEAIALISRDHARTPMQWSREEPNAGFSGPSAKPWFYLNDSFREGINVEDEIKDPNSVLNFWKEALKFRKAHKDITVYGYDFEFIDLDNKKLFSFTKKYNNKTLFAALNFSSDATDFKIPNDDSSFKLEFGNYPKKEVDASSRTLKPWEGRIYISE

Take `O[C@@H]1[C@@H](O)[C@H](O)[C@@H](NCc2cn(CC34CC5CC(CC(C5)C3)C4)nn2)[C@H](O)[C@H]1O`: the IC50 on Beta-galactosidase was greater than 100000 nM; against Alpha-galactosidase it was greater than 100000 nM; in [6] it was greater than 100000 nM; in data set [8], greater than 100000 nM; in data set [9], 2200 nM; in data set [10], 1900 nM. Further, the Ratio in data set [1] was found to be 0.7. For the same compound, the Ki in data set [2] turned out to be 1050 nM. The inhibition was determined as 32% in data set [3] and 63% in data set [7]. In addition, in data set [4], the result was inactive. In addition, the Activity entry in [5] is recorded as “Non-toxic”.
Regarding `O[C@@H]1[C@@H](O)[C@H](O)[C@@H](NCc2cn(CCC(c3ccccc3)c3ccccc3)nn2)[C@H](O)[C@H]1O`, the IC50 on Beta-galactosidase was greater than 100000 nM; against Alpha-galactosidase, greater than 100000 nM; in data set [6], greater than 100000 nM; in data set [8], greater than 100000 nM; in data set [9] it was 1500 nM; in data set [10] it was 1800 nM. Besides, the Ratio in data set [1] was 0.5. In addition, the Ki in [2] came to 770 nM. Besides, the inhibition amounted to 18% in data set [3] and 73% in data set [7]. Also, the result in data set [4] was inactive. Besides, the Activity entry in [5] was “Non-toxic”.
